Paper PMC6759879 (Journal of the American Heart Association: Cardiovascular …, 2019)

What was measured:
Cx43 CT = test: EDC cross‐linking of kinase reaction mixtures, Cx43 CT; format: binding; settings: peptide at 5, 10 and 25 μmol/L, streptavidin labeling
Method in brief: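 Kinase mixture as in the PKCε assay, but in 20 mmol/L MOPS pH 7.2 with 30 μg/mL Cx43 CT substrate and varied peptide, 15 min at 37°C. EDC added to 20 mmol/L final and left 1 h at room temperature. Stopped with LDS buffer and boiled 5 min. Run on 18% gels, then Coomassie-stained (bands excised for MS/MS) or blotted for biotin with HRP‑NeutrAvidin.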

[1] = molecular target: Cx43 CT (amino acids 255–382) (Rattus norvegicus, UniProt P08050); test: Surface plasmon resonance, immobilized biotin-peptides, Cx43 CT analyte; format: binding
Method in brief: (§1)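 Biotin-peptides are immobilized at equal RU on a streptavidin chip in HEPES/EDTA/NaCl/Tween‑20, pH 7.4. Analyte is Cx43 CT (wild type or KK/QQ) with GST removed by PreScission protease, injected at several concentrations in random order in 10 mmol/L HEPES, 100 mmol/L NaCl pH 7.4 at 30 μL/min. Regeneration: 50 mmol/L NaOH/1 mol/L NaCl. Biotin-reversed-sequence reference subtracted; mean of 3 runs.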

Cx43 CT‐KK/QQ = test: Surface plasmon resonance, immobilized biotin-peptides, Cx43 CT‐KK/QQ analyte; format: binding; settings: analyte 0.5 to 15 μmol/L, reverse control peptide subtracted, mean of 3 runs
Method in brief: as §1

[2] = tested on: PKCε phosphorylation of Cx43‐CT substrate at Ser368; test: PKCε Cx43 CT S368 phosphorylation assay; format: biochemical; settings: Western blot pS368/total Cx43; biotin-tagged peptides
Method in brief: (§2)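 PKCε (400 ng/mL, prediluted in HEPES/CHAPS/DTT buffer) is used with wild-type or KK/QQ Cx43‑CT (aa 255–382) substrate at 14 μg/mL, plus peptide. Incubated 12 min at 37°C, quenched in LDS, blotted for pS368, stripped, reprobed for total Cx43. % phosphorylation normalized to PKC+ no-peptide control.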

[3] = tested on: Cx43 CT KK/QQ mutant substrate; test: PKCε phosphorylation assay with Cx43 CT KK/QQ mutant substrate; format: biochemical; settings: biotin‐αCT1 20 μmol/L
Method in brief: as §2

ZO‐1 PDZ2 = test: Protein thermal shift assay, ZO‐1 PDZ2; format: binding; settings: 500 μg/mL GST‐PDZ2, 25 to 100 μmol/L peptide, PBS pH 7.4, SYPRO Orange, N=6
Method in brief: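 Recombinant GST–PDZ2 (500 μg/mL) is mixed with 25–100 μmol/L peptide in PBS pH 7.4 with SYPRO Orange at 8× final. Melt runs from 25°C to 95°C in 0.05 °C/s steps on a real-time PCR instrument, ROX channel, no quencher. Tm is compared against unliganded protein. Six independent runs.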

ZO‐1 PDZ2 domain = test: EDC zero-length cross‐linking to GST ZO‐1 PDZ domains; format: binding; settings: biotin‐tagged peptide at 5, 25 and 50 μmol/L, NeutrAvidin labeling
Method in brief: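 Direct coupling uses purified GST–ZO‑1 PDZ fusion protein from IPTG-induced BL21 at 50 μg/mL with biotinylated peptide in PBS pH 7.5. They react 1 h at room temperature before EDC is added. The mixture is boiled in LDS buffer, run on 18% SDS‑PAGE and blotted for GST or with NeutrAvidin‑HRP by chemiluminescence.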

Chain of Cx43 CT (amino acids 255–382) (P08050 255-382): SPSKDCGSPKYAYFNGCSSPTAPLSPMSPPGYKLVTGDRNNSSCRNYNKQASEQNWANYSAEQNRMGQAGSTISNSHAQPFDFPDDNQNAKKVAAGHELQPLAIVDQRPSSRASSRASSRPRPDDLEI

Sequence | Cx43 CT KK/QQ mutant binding to immobilized biotin-peptide (SPR response) (Cx43 CT‐KK/QQ) | Cx43 S368 phosphorylation versus PKCε+plus control (in words) [2] | also measured
RQPKIWFPNRRKPWKK LPAARIAPR [Peptide M4] | – | – | Cross‐linking to Cx43 CT by EDC (Cx43 CT): no evidence of cross‐linking
RQPKIWFPNRRKPWKK RPRPAALAI [Peptide M1] | minimal interaction | did not increase Cx43 S368 phosphorylation | Cx43 CT binding to immobilized biotin-peptide (SPR response) ([1]; analyte 0.5 to 15 μmol/L, reverse control peptide subtracted, mean of 3 runs): loss of Cx43 CT binding competence; Phosphorylation of Cx43 CT KK/QQ mutant substrate [3]: Neither αCT1 nor M1 prompted an increase in phosphorylation
RQPKIWFPNRRKPWKK RPRPAALEI [Peptide M2] | minimal interaction | did not increase Cx43 S368 phosphorylation | –
RQPKIWFPNRRKPWKK RPRPDDLBI [Peptide M3] | minimal interaction | did not increase Cx43 S368 phosphorylation | SPR binding kinetics with Cx43 CT (in words) ([1]; inspection of SPR curves): higher initial on rate; Change of ZO‐1 PDZ2 melt temperature (Tm) (ZO‐1 PDZ2): evidence of significant interaction
RQPKIWFPNRRKPWKK RPRPDDLE [αCT1‐I] | – | significant increase in PKCε‐mediated phosphorylation of Cx43 CT | Interaction with ZO‐1 PDZ2 by EDC cross‐linking (ZO‐1 PDZ2 domain): incompetent to interact with the ZO‐1 PDZ2 domain
